PGE2 EP2 inh = human EP2 receptor antagonists, primary screen, TR-FRET cAMP, C6 glioma cells; C6 glioma cells expressing human EP2; cells stimulated with saturating PGE2; inhibition, % at 25 µM; actives 0.52% (n = 260,000); AID 1422, 2008;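 active = percent inhibition above 40 after rounding to a whole number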;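 note: rat C6 glioma host cells with rolipram phosphodiesterase inhibitor present; the protocol text gives 20 µM as final concentration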
FXIIa inh = human FXIIa protease inhibitors, primary screen, biochemical, 1536-well; Coagulation factor XII (Homo sapiens), P00748; purified FXIIa, Boc-QGR-AMC fluorogenic substrate, 2 h; inhibition, % at 5 µM; actives 0.3% (n = 220,000); AID 800, 2007; in the data active = inhibition above about 40%;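 note: 0% = enzyme with no compound and 100% = blank without enzyme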
EP2 mod = EP2 receptor modulators, cAMP readout, primary screen, cell-based, HTRF cAMP, PGE2 stimulation; Prostaglandin E2 receptor EP2 subtype (Homo sapiens), P43116; EP2-expressing cells, cAMP HTRF FRET, PGE2 co-stimulation; induction, % at 25 µM; actives 0.83% (n = 260,000);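 active = compounds whose cAMP rise, as percent of the full-agonist control response, exceeds 60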;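 note: rat C6 glioma line stably carrying human EP2 under a CMV promoter; the protocol text gives 20 µM as final concentration; 100% = response of wells given 1 µM PGE2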
FXIa inh 1536 = human FXIa protease inhibitors, primary screen, biochemical, 1536-well | actives 0.14% (n = 220,000) | inhibition, % at 5 µM | purified FXIa, Boc-Glu-Ala-Arg-AMC fluorogenic substrate | AID 798, 2007 | Coagulation factor XI (Homo sapiens), P03951;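 active = inhibition of at least 40%; inactive = inhibition below 40%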;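 note: fluorescence of freed AMC excited at 355 nm; 0% = enzyme without compound and 100% = no enzyme blank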
Target sequence (P03951 19-387 limits assumed): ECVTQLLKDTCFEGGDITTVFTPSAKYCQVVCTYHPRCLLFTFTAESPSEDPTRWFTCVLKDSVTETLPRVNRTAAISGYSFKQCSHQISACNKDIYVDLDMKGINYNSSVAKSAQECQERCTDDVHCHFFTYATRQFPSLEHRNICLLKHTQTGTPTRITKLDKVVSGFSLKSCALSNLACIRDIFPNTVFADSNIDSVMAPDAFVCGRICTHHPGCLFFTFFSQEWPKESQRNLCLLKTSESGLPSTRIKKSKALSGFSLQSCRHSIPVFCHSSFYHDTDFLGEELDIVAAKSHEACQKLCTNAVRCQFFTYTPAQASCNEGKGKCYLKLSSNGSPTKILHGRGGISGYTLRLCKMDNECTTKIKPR
Target sequence (P03951 388-625 limits assumed): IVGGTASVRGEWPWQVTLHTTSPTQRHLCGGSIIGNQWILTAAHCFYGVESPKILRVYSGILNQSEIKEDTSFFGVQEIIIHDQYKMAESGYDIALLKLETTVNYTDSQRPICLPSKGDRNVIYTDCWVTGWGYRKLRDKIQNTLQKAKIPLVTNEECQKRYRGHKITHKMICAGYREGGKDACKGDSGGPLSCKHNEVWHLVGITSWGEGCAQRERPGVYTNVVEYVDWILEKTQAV
KLK5 inh = human KLK5 protease inhibitors, primary screen, biochemical, 1536-well; recombinant hK5, fluorogenic AMC substrate cleavage; inhibition, % at 5 µM; actives 0.59% (n = 210,000);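 active = inhibition of 40% or more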;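 note: 0% = enzyme controls without compound and 100% = no-enzyme blanks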
Thrombin inh = human alpha-thrombin inhibitors, primary screen, counter-screen for coagulation protease inhibitor project, biochemical, 1536-well, fluorogenic AMC substrate | Boc-VPR-AMC fluorogenic substrate cleavage | inhibition, % at 5 µM | actives 0.26% (n = 220,000) | AID 1046, 2008;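 active = inhibition at or above 40%; inactive = inhibition below 40%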;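 note: 0% = enzyme with no compound and 100% = wells without enzyme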
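Test system: human alpha-thrombin; medium: pH 7.5 Tris-saline with Tween 20; times: reaction at room temperature; signal: AMC fluorescence at 355 nm excitation and 460 nm emission; also added: Boc-VPR-AMC substrate, 15 µM final; dosing: one concentration per compound, 5 µM, with 0.2% DMSO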
* marks the source's active call; other numbers are inactive results; · = not tested or not shown; ! = a repeat was not active. Shown are actives, neighbours in structure and some others; about 2.1% of the full set was active somewhere.

SMILES	PGE2 EP2 inh	FXIIa inh	EP2 mod	FXIa inh 1536	KLK5 inh	Thrombin inh
CCOc1ccccc1NC(=O)CSc1nc(Cc2ccccc2)nc2ccccc12	10	·	79*	·	·	·
CCOc1cccc2c1OC1(C)CC2NC(=O)N1Cc1ccccc1 (stereo not given)	0	37	22	62*	38	4
CC(C)[C@H](NC(=O)c1ccco1)C(=O)OCC(=O)Nc1ccccc1OC(F)F	2	5	25	2	54*	-2
O=C(c1cc2cc(Br)ccc2o1)N1CCCC1	7	·	-4	37	18	57*
Cc1cc(C(=O)NCC(=O)OCC(=O)NCCc2ccccc2)ccc1[N+](=O)[O-]	7	11	6	-1	2	5
CCn1c(NCc2ccc3c(c2)OCO3)nc2ccccc21	4	11	3	3	53*	21
COC(=O)c1cc2ccccn2c2c(C(=O)OC)c(C(=O)OC)cc1-2	41*	10	-35	-12	-27	0
CSc1nc(Nc2ccccc2)c2ccccc2n1	11	·	-38	·	·	·
COc1cc(C2C3=C(CCCC3=O)OC3=C2C(=O)CCC3)ccc1OCC#N	9	·	13	·	·	·
COC(Cn1c(C)c(C(C)=O)c(C(C)=O)c1C)OC	·	48*	14	24	1	2
CC(=O)/C=C/c1ccc(C)o1	8	10	16	1	7	-8
CCc1ccc(C2CC(c3ccccc3)n3ncnc3N2)cc1 (stereo not given)	2	-9	-12	-15	45*	-4
CCn1c(SCC(=O)Nc2cc(Cl)ccc2OC)nnc1-c1ccco1	6	·	-8	·	·	·
COc1cccc(CN(C)C(=O)CCc2nnc(-c3ccsc3)o2)c1	8	9	19	0	3	94*
CCc1cc2cc3c(cc2n2c(=O)n(CC(=O)NC4CC4)nc12)OCO3	·	·	32	·	·	·
CC(CCc1nc2ccccc2s1)(c1ccc(O)cc1)c1ccc(O)cc1	100*	·	-33	·	·	·
CSc1nc(C)cc(Nc2ccc(O)c(CN3CCCCC3)c2)n1	45*	·	-1	·	·	·
CCc1nc2oc3cc(OC)ccc3c(=O)c2c(=O)n1Cc1ccccc1	9	27	14	7	48*	25
Cc1cc(NC(=O)CSc2nc(C3CC3)nc3sc4c(c23)CCCC4)no1	47*	·	-5	·	·	·
C1CCc2nnc(-c3nnc4n3CCCCC4)n2CC1	-4	15	10	-2	-7	-1
Cc1cc(C)c2[nH]c(=O)c(CN(Cc3ccccc3)C(=S)NCc3ccco3)cc2c1	10	·	13	·	·	·
CCOc1ccc(C(C(=O)NC2CCCC2)N(C(=O)c2ccco2)C2CCCC2)cc1 (stereo not given)	5	·	-16	·	·	·
Cc1ccc(NC(=S)N(Cc2ccco2)C(C)c2cccs2)c(Cl)c1 (stereo not given)	4	10	36	-1	-3	1
CC(=O)Nc1ccc(C(O)CN2CCC(O)(c3ccccc3F)CC2)cc1 (stereo not given)	5	·	-28	·	·	·
COc1ccc(OC)c(CN2CCN(C(=O)c3cccc(OC)c3OC)CC2)c1	7	·	-39	·	·	·
SMILES	PGE2 EP2 inh	FXIIa inh	EP2 mod	FXIa inh 1536	KLK5 inh	Thrombin inh
COC(=O)c1sccc1NC(=O)/C=C/c1ccc(Cl)cc1Cl	6	8	5	4	-16	-2
CCOC(=O)c1ccc(N2C(=O)C(O)=C(C(C)=O)C2c2cccnc2)cc1 (stereo not given)	15	·	-1	·	·	·
Cc1ccccc1OCC(O)Cn1c(N(C)C)nc2c1c(=O)[nH]c(=O)n2C (stereo not given)	17	·	-33	·	·	·
C=C(C)CNC(=S)Nc1cccc(N)n1	6	20	-26	48*	41*	11
COc1ccc(-c2ncc(CNC3(c4cccc(F)c4)CC3)cn2)cc1	6	·	-64	·	·	·
CCN1CCN(c2ccc(NC(=O)c3ccccc3F)cc2)CC1	59*	·	-41	·	·	·
CCOC(=O)c1c(CCl)nc2ccccc2c1-c1ccccc1	6	5	87*	1	5	-1
Cc1cc[n+](-c2[nH]c(=O)sc2/C=N/NC([S-])=Nc2ccccc2)cc1	7	17	2	12	-8	0
Cn1cc(-c2nnc(-c3ccccc3)o2)c2ccccc21	15	-15	-25	-11	87*	1
Cc1cc(C)nc(SCC(=O)c2cc3ccccc3oc2=O)n1	7	-2	6	4	-13	-6
CCc1ccc(C2CC(c3ccccc3)Nc3nc(N)nn32)cc1 (stereo not given)	7	12	-8	10	9	5
CCc1c(C)sc2nc(C(C)C)n3c(=O)n(Cc4ccncc4)nc3c12	·	·	61*	·	·	·
O=C(CSc1nnc(-c2cccnc2)n1-c1ccccc1)N1CCCCC1	14	·	-36	·	·	·
COc1ccc(NC(=O)CSc2nnc(-c3ccco3)c(-c3ccco3)n2)cc1	9	·	-38	·	·	·
O=C(CCN1C(=O)/C(=C/c2cccs2)SC1=S)N1CCCCCC1	22	·	-124	·	·	·
CC1(C)N=C(N)N=C(N)N1c1cccc(CN)c1	4	11	22	0	-1	0
O=C(Nc1nc2ccccc2o1)Nc1ccccc1Cl	41*	·	-43	·	·	·
Cc1ccc(C(=O)C(=O)c2ccc(C)c(N)c2)cc1N	2	40*	-23	53*	26	14
COc1ccc(-c2csc(N(CCCN(C)C)C(C)=O)n2)cc1	10	·	-21	·	·	·
CC(C)n1c(=O)oc2cc(S(=O)(=O)NCC3Cc4ccccc4O3)ccc21 (stereo not given)	3	·	-63	·	·	·
Cc1ccc(NC(=O)CSCC(N)=O)cc1C	8	42*	3	9	42*	11
CCc1cc2ccc(OC)cc2nc1SCC(=O)NNC(=O)c1ccc(OC)cc1	13	·	62*	·	·	·
N#Cc1c(-c2ccccc2)c(-c2ccccc2)nn(CC(=O)NNC(=O)Nc2ccccc2)c1=O	·	12	33	2	2	3
COc1cc(C(N)=O)cc(Br)c1OCc1ccccc1	7	17	32	9	-10	-6
